A value given as a limit tells only on which side of the number the result lay.

What all share (type): cell-based
Assay [1] addresses T1, Sodium-dependent dopamine transporter (Homo sapiens, UniProt Q01959). The assay can be described thus: Inhibition of re-uptake of [3H]-DA at human DAT at 10 uM expressed in HEK293 cells by liquid scintillation counting.
In assay [2] the target is T2, Sodium-dependent noradrenaline transporter (Homo sapiens, UniProt P23975). The assay can be described thus: Inhibition of re-uptake of [3H]-NE at human NET expressed in HEK293 cells by liquid scintillation counting. A digest of the protocol:
(§1)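 HEK-293 cells were grown in medium with fetal bovine serum and transfected with human DAT or NET. Uptake of radiolabelled [3H]-DA or [3H]-NE, each at 20 nM in the assay, was measured by liquid scintillation counting. The method follows a literature procedure with slight modification, and reference reuptake inhibitors were run alongside.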

Assay [3] addresses T3, Sodium-dependent serotonin transporter (Homo sapiens, UniProt P31645). The assay can be described thus: Inhibition of re-uptake of [3H]-5-HT at human SERT at 10 uM expressed in HEK293 cells by liquid scintillation counting.
Target sequence in this assay (P31645 whole entry, looked up): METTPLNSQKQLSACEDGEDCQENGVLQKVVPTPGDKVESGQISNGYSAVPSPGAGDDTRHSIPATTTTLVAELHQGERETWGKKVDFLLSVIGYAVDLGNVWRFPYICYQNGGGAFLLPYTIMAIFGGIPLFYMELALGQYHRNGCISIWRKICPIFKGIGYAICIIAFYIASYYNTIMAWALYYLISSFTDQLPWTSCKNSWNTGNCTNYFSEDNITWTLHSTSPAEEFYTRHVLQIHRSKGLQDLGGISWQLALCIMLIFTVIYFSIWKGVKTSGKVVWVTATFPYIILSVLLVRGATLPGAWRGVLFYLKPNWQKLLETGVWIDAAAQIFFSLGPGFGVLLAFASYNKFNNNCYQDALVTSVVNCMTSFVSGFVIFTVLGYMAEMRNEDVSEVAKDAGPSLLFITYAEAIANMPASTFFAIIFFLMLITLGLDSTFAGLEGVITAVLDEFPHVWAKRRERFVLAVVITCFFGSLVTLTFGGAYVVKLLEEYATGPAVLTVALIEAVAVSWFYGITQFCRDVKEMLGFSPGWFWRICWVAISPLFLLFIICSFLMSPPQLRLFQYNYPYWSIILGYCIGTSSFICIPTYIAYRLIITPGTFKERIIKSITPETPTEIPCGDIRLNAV
Assay [4] has as its target T2, Sodium-dependent noradrenaline transporter. Nature of the assay: Inhibition of re-uptake of [3H]-NE at human NET at 10 uM expressed in HEK293 cells by liquid scintillation counting.
Assay [5] addresses T1, Sodium-dependent dopamine transporter. The assay can be described thus: Inhibition of re-uptake of [3H]-DA at human DAT expressed in HEK293 cells by liquid scintillation counting. A digest of the protocol: as §1
Assay [6] deals with T3, Sodium-dependent serotonin transporter. The assay can be described thus: Inhibition of re-uptake of [3H]-5-HT at human SERT expressed in HEK293 cells by liquid scintillation counting.
Target sequence in this assay (P31645 whole entry): as the sequence (P31645 whole entry, looked up) above

T1 sequence (Q01959 whole entry): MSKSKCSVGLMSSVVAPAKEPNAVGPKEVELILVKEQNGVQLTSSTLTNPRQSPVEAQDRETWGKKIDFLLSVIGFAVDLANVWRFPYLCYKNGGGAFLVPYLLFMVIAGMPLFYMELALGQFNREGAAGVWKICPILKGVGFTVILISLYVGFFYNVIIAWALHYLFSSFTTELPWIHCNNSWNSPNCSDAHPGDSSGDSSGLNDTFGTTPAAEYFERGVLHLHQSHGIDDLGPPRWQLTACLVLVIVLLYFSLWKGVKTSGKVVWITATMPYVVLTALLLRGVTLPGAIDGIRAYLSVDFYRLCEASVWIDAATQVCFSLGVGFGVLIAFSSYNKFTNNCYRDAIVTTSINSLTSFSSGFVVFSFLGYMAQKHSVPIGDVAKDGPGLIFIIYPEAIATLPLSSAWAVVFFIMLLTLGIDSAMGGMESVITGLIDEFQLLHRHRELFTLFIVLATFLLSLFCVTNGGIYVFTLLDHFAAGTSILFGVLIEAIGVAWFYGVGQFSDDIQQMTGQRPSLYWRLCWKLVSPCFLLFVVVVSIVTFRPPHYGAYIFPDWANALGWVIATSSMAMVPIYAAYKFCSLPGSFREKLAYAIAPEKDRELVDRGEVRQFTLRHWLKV
T2 sequence (P23975 whole entry): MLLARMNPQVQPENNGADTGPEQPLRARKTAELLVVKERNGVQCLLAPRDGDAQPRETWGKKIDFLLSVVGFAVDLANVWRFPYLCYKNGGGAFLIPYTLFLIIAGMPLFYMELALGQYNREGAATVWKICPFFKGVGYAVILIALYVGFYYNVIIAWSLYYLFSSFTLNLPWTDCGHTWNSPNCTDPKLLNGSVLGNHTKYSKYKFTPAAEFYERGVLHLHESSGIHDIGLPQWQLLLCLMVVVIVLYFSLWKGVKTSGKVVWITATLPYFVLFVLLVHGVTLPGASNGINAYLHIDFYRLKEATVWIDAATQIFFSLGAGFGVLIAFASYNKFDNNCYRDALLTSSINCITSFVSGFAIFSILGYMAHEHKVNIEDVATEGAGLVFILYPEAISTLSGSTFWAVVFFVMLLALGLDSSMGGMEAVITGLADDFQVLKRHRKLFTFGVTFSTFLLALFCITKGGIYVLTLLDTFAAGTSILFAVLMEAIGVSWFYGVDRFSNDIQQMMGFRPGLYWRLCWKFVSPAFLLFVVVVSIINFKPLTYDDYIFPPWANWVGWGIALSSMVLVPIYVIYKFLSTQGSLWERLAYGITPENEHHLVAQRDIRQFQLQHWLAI

One may read the inhibition as how much of the control response was suppressed. High values mean a response far below the control, low ones a response near the control. What is called IC50 is the concentration needed to halve the response being measured. Higher therefore signals lower potency. Take `Brc1cccc(-c2nnnn2CCCN2CCC(Cc3ccccc3)CC2)c1`: the inhibition in assay [1], in assay [3] and in assay [4] was greater than 55% throughout. Besides, the IC50 in assay [2] is 4.34 µM; in assay [5], greater than 10 µM; in assay [6], greater than 10 µM.
In the case of `c1ccc(CC2CCN(CCCn3nnnc3-c3cccc4ccccc34)CC2)cc1`, the inhibition in assay [1], in assay [3] and in assay [4] was greater than 55% each time. The IC50 came to 2.51 µM in assay [2], 6 µM in assay [5] and 0.31 µM in assay [6].
Regarding `Clc1ccccc1-c1nnnn1CCCN1CCC(Cc2ccccc2)CC1`, the inhibition in assay [1], in assay [3] and in assay [4] was greater than 55% each time. Also, the IC50 in assay [2] is 3.96 µM; in assay [5], 6.55 µM; in assay [6] it was 1.32 µM.
As for `FC(F)(F)c1cccc(-c2nnnn2CCCN2CCC(Cc3ccccc3)CC2)c1`, the inhibition in assay [1], in assay [3] and in assay [4] was greater than 55% throughout. For the same compound, the IC50 was found to be 5.1 µM in assay [2], 3.74 µM in assay [5] and 8.81 µM in assay [6].
As for `COc1ccc(-c2nnnn2CCCN2CCC(Cc3ccccc3)CC2)cc1`, the inhibition in assay [1], in assay [3] and in assay [4] was greater than 55% each time. The IC50 in assay [2] was 5.52 µM; in assay [5] it was greater than 10 µM; in assay [6] it was 4.05 µM.
`c1ccc(CC2CCN(CCCn3nnnc3-c3ccccc3)CC2)cc1`: the inhibition in assay [1], in assay [3] and in assay [4] was greater than 55% each time. The IC50 in assay [2] was 3.03 µM; in assay [5] it was 4.02 µM; in assay [6], 0.88 µM.
On to `CC(=O)c1cccc(-c2nnnn2CCCN2CCC(Cc3ccccc3)CC2)c1`, for which the inhibition in assay [1], in assay [3] and in assay [4] was greater than 55% throughout. Moreover, the half-inhibitory concentration (IC50) in assay [2] stood at 3 µM; in assay [5], 5.04 µM; in assay [6] it was 0.54 µM.
In the case of `c1ccc(CC2CCN(CCn3nnnc3-c3cccc4ccccc34)CC2)cc1`, the inhibition in assay [1], in assay [3] and in assay [4] was greater than 55% each time. The IC50 in assay [2], in assay [5] and in assay [6] was greater than 10 µM each time.
On to `Clc1cccc(-c2nnnn2CCCN2CCC(Cc3ccccc3)CC2)c1Cl`, for which the inhibition in assay [1], in assay [3] and in assay [4] was greater than 55% throughout. The IC50 in assay [2] is 3.45 µM; in assay [5], greater than 10 µM; in assay [6], 3.96 µM.
For the compound `Clc1cccc(-c2nnnn2CCCN2CCC(Cc3ccccc3)CC2)c1`, the inhibition in assay [1], in assay [3] and in assay [4] was greater than 55% throughout. Further, the IC50 was 3.59 µM in assay [2], 5.18 µM in assay [5] and 1.35 µM in assay [6].
Consider `O=[N+]([O-])c1ccc(-c2nnnn2CCN2CCC(Cc3ccccc3)CC2)cc1`, for which the inhibition in assay [1], in assay [3] and in assay [4] was greater than 55% each time. Besides, the IC50 in assay [2] is 1.35 µM; in assay [5], 1.98 µM; in assay [6], 1.24 µM.
For `O=[N+]([O-])c1ccc(-c2nnnn2CCCN2CCC(Cc3ccccc3)CC2)cc1`, the inhibition in assay [1], in assay [3] and in assay [4] was greater than 55% in each case. In addition, the values for the IC50 in assay [2], in assay [5] and in assay [6] were 5.02 µM, greater than 10 µM and 5.25 µM, respectively.
For `Fc1ccc(-c2nnnn2CCCN2CCC(Cc3ccccc3)CC2)cc1`, the inhibition in assay [1], in assay [3] and in assay [4] was greater than 55% each time. The IC50 turned out to be 2.28 µM in assay [2], 3.29 µM in assay [5] and 2 µM in assay [6].
Turning to `CC(=O)c1cccc(-c2nnnn2CCN2CCC(Cc3ccccc3)CC2)c1`, the inhibition in assay [1], in assay [3] and in assay [4] was greater than 55% throughout. Besides, the figures for the IC50 in assay [2], in assay [5] and in assay [6] were 3.08 µM, 14.6 µM and 4.05 µM, respectively.
Regarding `Clc1ccc(-c2nnnn2CCCN2CCC(Cc3ccccc3)CC2)cc1`, the inhibition in assay [1], in assay [3] and in assay [4] was greater than 55% in each case. For the same compound, the concentration for half-maximal inhibition (IC50) worked out at 2.58 µM in assay [2], 8.32 µM in assay [5] and 3.13 µM in assay [6].
As to `Brc1ccccc1-c1nnnn1CCCN1CCC(Cc2ccccc2)CC1`, the inhibition in assay [1], in assay [3] and in assay [4] was greater than 55% in each case. The IC50 is 3.46 µM in assay [2], greater than 10 µM in assay [5] and 5.13 µM in assay [6].

(Values after ChEMBL document CHEMBL4043179, “Triple reuptake inhibitors: Design, synthesis and structure-activity relationship of benzylpiperidine-tetrazoles” (Bioorg Med Chem, 2017).)
